{"source": "ChEMBL document CHEMBL3091281", "about": "“Neuroprotective benzyl benzoate glycosides from Disporum viridescens roots in HT22 hippocampal neuronal cells” (J Nat Prod, 2013)", "key": {"BV-2 (Mus musculus) [1]": {"test_system": "BV-2 (Mus musculus)", "test": "Cytotoxicity against mouse BV2 cells"}, "BV-2 (Mus musculus) [2]": {"test_system": "BV-2 (Mus musculus)", "test": "Antiinflammatory activity in mouse BV2 cells assessed as inhibition of LPS-stimulated NO production at 10 to 100 uM by Griess assay"}, "HT-22 [3]": {"test_system": "HT-22", "test": "Neuroprotective activity against L-glutamate-induced neurotoxicity in mouse HT22 cells assessed as cell viability at 10 to 100 uM incubated 1 hr prior to L-glutamate-challenge measured after 12 hrs by MTT assay", "type": "functional, cell-based", "procedure,_shortened": "(§1)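 Mouse hippocampal HT22 cells seeded at 3 × 10^4 per well in DMEM, pretreated 1 h with compound in DMSO (0.1% final), then exposed to 5 mM L-glutamate; viability by MTT after further 12 h.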"}, "HT-22 [4]": {"test_system": "HT-22", "test": "Cytotoxicity against mouse HT22 cells", "type": "cell-based", "procedure,_shortened": "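MTT viability assay in BV2 and HT22 cells, compounds tested without glutamate.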"}, "HT-22 [5]": {"test_system": "HT-22", "test": "Neuroprotective activity against L-glutamate-induced neurotoxicity in mouse HT22 cells assessed as GSH-Px activity at 50 uM incubated 1 hr prior to L-glutamate-challenge measured after 12 hrs (reference value: 0.036 +/- 0.001 mU/mg protein)", "type": "functional"}, "HT-22 [6]": {"test_system": "HT-22", "test": "Induction of ERK phosphorylation in mouse HT22 cells at 100 uM after 0.5 to 12 hrs by Western blotting analysis", "type": "cell-based", "procedure,_shortened": "(§2)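 HT22 cells treated 30 min (kinases) or 12 h (HO-1) at stated concentrations or times; lysed in RIPA with protease and phosphatase inhibitors, 30 μg protein on 10% SDS-PAGE, PVDF transfer, overnight 4 °C primary antibodies (HO-1, ERK/p-ERK, JNK/p-JNK, p38/p-p38, β-actin), ECL detection.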"}, "HT-22 [7]": {"test_system": "HT-22", "test": "Neuroprotective activity against L-glutamate-induced neurotoxicity in mouse HT22 cells assessed as SOD activity at 100 uM incubated 1 hr prior to L-glutamate-challenge measured after 12 hrs by xanthine-xanthine oxidase reaction (reference value: 16.10 +/- 0.54 U/mg protein)", "type": "functional"}, "HT-22 [8]": {"test_system": "HT-22", "test": "Neuroprotective activity against L-glutamate-induced neurotoxicity in mouse HT22 cells assessed as GR activity at 100 uM incubated 1 hr prior to L-glutamate-challenge measured after 12 hrs (reference value: 0.94 +/- 0.19 mU/mg protein)", "type": "functional"}, "[9]": {"molecular_target": "MAP kinase p38 (Mus musculus) (UniProt P47811+O08911+Q9WUI1+Q9Z1B7)", "test": "Induction of p38 phosphorylation in mouse HT22 cells at 100 uM after 0.5 to 12 hrs by Western blotting analysis", "type": "cell-based", "conditions": "HT-22", "procedure,_shortened": "as §2"}, "HT-22 [10]": {"test_system": "HT-22", "test": "Antioxidant activity in mouse HT22 cells assessed as HO-1 protein expression after 0.5 to 12 hrs by Western blotting analysis", "type": "functional, cell-based", "procedure,_shortened": "as §2"}, "HT-22 [11]": {"test_system": "HT-22", "test": "Neuroprotective activity against L-glutamate-induced neurotoxicity in mouse HT22 cells assessed as GR activity at 50 uM incubated 1 hr prior to L-glutamate-challenge measured after 12 hrs (reference value: 0.94 +/- 0.19 mU/mg protein)", "type": "functional"}, "HT-22 [12]": {"test_system": "HT-22", "test": "Neuroprotective activity against L-glutamate-induced neurotoxicity in mouse HT22 cells assessed as SOD activity at 50 uM incubated 1 hr prior to L-glutamate-challenge measured after 12 hrs by xanthine-xanthine oxidase reaction (reference value: 16.10 +/- 0.54 U/mg protein)", "type": "functional"}, "HT-22 [13]": {"test_system": "HT-22", "test": "Neuroprotective activity against L-glutamate-induced neurotoxicity in mouse HT22 cells assessed as GR activity at 10 uM incubated 1 hr prior to L-glutamate-challenge measured after 12 hrs (reference value: 0.94 +/- 0.19 mU/mg protein)", "type": "functional"}, "HT-22 [14]": {"test_system": "HT-22", "test": "Neuroprotective activity against L-glutamate-induced neurotoxicity in mouse HT22 cells assessed as GSH-Px activity at 10 uM incubated 1 hr prior to L-glutamate-challenge measured after 12 hrs (reference value: 0.036 +/- 0.001 mU/mg protein)", "type": "functional"}, "HT-22 [15]": {"test_system": "HT-22", "test": "Induction of JNK phosphorylation in mouse HT22 cells at 100 uM after 0.5 to 12 hrs by Western blotting analysis", "type": "cell-based", "procedure,_shortened": "as §2"}, "HT-22 [16]": {"test_system": "HT-22", "test": "Neuroprotective activity against L-glutamate-induced neurotoxicity in mouse HT22 cells assessed as GSH/GSSG ratio at 10 uM incubated 1 hr prior to L-glutamate-challenge measured after 12 hrs (reference value: 1.105 +/- 0.112)", "type": "functional"}, "HT-22 [17]": {"test_system": "HT-22", "test": "Neuroprotective activity against L-glutamate-induced neurotoxicity in mouse HT22 cells assessed as GSH/GSSG ratio incubated 1 hr prior to L-glutamate-challenge measured after 12 hrs", "type": "functional, cell-based"}, "HT-22 [18]": {"test_system": "HT-22", "test": "Neuroprotective activity against L-glutamate-induced neurotoxicity in mouse HT22 cells assessed as GSH-Px activity at 100 uM incubated 1 hr prior to L-glutamate-challenge measured after 12 hrs (reference value: 0.036 +/- 0.001 mU/mg protein)", "type": "functional"}, "HT-22 [19]": {"test_system": "HT-22", "test": "Neuroprotective activity against L-glutamate-induced neurotoxicity in mouse HT22 cells assessed as SOD activity at 10 uM incubated 1 hr prior to L-glutamate-challenge measured after 12 hrs by xanthine-xanthine oxidase reaction (reference value: 16.10 +/- 0.54 U/mg protein)", "type": "functional"}, "HT-22 [20]": {"test_system": "HT-22", "test": "Antioxidant activity in mouse HT22 cells assessed as HO-1 protein expression at 100 uM after 6 to 18 hrs by Western blotting analysis", "type": "functional, cell-based", "procedure,_shortened": "as §2"}, "HT-22 [21]": {"test_system": "HT-22", "test": "Neuroprotective activity against L-glutamate-induced neurotoxicity in mouse HT22 cells assessed as cell viability at 100 uM incubated 1 hr prior to L-glutamate-challenge measured after 12 hrs by MTT assay in presence of SnPP", "type": "functional, cell-based", "procedure,_shortened": "as §1"}, "HT-22 [22]": {"test_system": "HT-22", "test": "Neuroprotective activity in mouse HT22 cells assessed as HO-1 protein expression at 100 uM by Western blotting analysis in presence of PD98059", "type": "functional, cell-based", "procedure,_shortened": "as §2"}, "HT-22 [23]": {"test_system": "HT-22", "test": "Neuroprotective activity against L-glutamate-induced neurotoxicity in mouse HT22 cells assessed as GSH/GSSG ratio at 50 uM incubated 1 hr prior to L-glutamate-challenge measured after 12 hrs (reference value: 1.105 +/- 0.112)", "type": "functional"}, "HT-22 [24]": {"test_system": "HT-22", "test": "Antioxidant activity in mouse HT22 cells assessed as HO-1 protein expression at 100 uM by Western blotting analysis", "type": "functional, cell-based", "conditions": "TDE = time-dependent effect", "procedure,_shortened": "as §2"}, "HT-22 [25]": {"test_system": "HT-22", "test": "Neuroprotective activity in mouse HT22 cells assessed as HO-1 protein expression at 100 uM by Western blotting analysis in presence of SP600125", "type": "functional, cell-based", "procedure,_shortened": "as §2"}, "HT-22 [26]": {"test_system": "HT-22", "test": "Neuroprotective activity against L-glutamate-induced neurotoxicity in mouse HT22 cells assessed as GSH/GSSG ratio at 100 uM incubated 1 hr prior to L-glutamate-challenge measured after 12 hrs (reference value: 1.105 +/- 0.112)", "type": "functional"}, "HT-22 [27]": {"test_system": "HT-22", "test": "Neuroprotective activity in mouse HT22 cells assessed as HO-1 protein expression at 100 uM by Western blotting analysis in presence of SB203580", "type": "functional, cell-based", "procedure,_shortened": "as §2"}}, "note": "The source made the active and inactive calls. The calls are words filed in the database; no cut-off is given here.", "data": [{"molecule": "COc1ccc(O[C@@H]2O[C@@H](C)[C@H](O)[C@@H](O)[C@H]2O)c(C(=O)OCc2ccccc2O[C@@H]2O[C@H](CO)[C@@H](O)[C@H](O)[C@H]2O)c1O", "values": [{"measurement": "Activity", "setting": "BV-2 (Mus musculus) [1]", "result": "Toxic"}, {"measurement": "Activity", "setting": "BV-2 (Mus musculus) [2]", "result": "Active"}, {"measurement": "Activity", "setting": "HT-22 [3]", "result": "Active"}, {"measurement": "Activity", "setting": "HT-22 [4]", "result": "Toxic"}]}, {"molecule": "O=C(OCc1ccccc1O[C@@H]1O[C@H](CO)[C@@H](O)[C@H](O)[C@H]1O)c1c(O)cccc1O[C@@H]1O[C@H](CO)[C@@H](O)[C@H](O)[C@H]1O", "values": [{"measurement": "Activity", "setting": "BV-2 (Mus musculus) [1]", "result": "Toxic"}, {"measurement": "Activity", "setting": "BV-2 (Mus musculus) [2]", "result": "Active"}, {"measurement": "Activity", "setting": "HT-22 [4]", "result": "Toxic"}]}, {"molecule": "COc1c(O)ccc(O[C@@H]2O[C@@H](C)[C@H](OC(C)=O)[C@@H](O)[C@H]2O)c1C(=O)OCc1ccccc1O[C@@H]1O[C@H](CO)[C@@H](O)[C@H](O)[C@H]1O", "values": [{"measurement": "Activity", "setting": "HT-22 [5]", "result": 0.055, "unit": "mU/mg"}, {"measurement": "Activity", "setting": "HT-22 [6]", "result": "Active"}, {"measurement": "Activity", "setting": "HT-22 [7]", "result": 30.71, "unit": "U/mg"}, {"measurement": "Activity", "setting": "HT-22 [8]", "result": 1.14, "unit": "mU/mg"}, {"measurement": "Activity", "setting": "[9]", "result": "inactive"}, {"measurement": "Activity", "setting": "HT-22 [10]", "result": "Dose-dependent effect"}, {"measurement": "Activity", "setting": "HT-22 [11]", "result": 0.9, "unit": "mU/mg"}, {"measurement": "Activity", "setting": "HT-22 [12]", "result": 29.05, "unit": "U/mg"}, {"measurement": "Activity", "setting": "HT-22 [13]", "result": 0.72, "unit": "mU/mg"}, {"measurement": "Activity", "setting": "HT-22 [14]", "result": 0.056, "unit": "mU/mg"}, {"measurement": "Activity", "setting": "HT-22 [15]", "result": "inactive"}, {"measurement": "Ratio", "setting": "HT-22 [16]", "result": 1.594}, {"measurement": "Activity", "setting": "HT-22 [17]", "result": "Dose-dependent effect"}, {"measurement": "Activity", "setting": "HT-22 [18]", "result": 0.059, "unit": "mU/mg"}, {"measurement": "Activity", "setting": "HT-22 [19]", "result": 29.78, "unit": "U/mg"}, {"measurement": "Activity", "setting": "HT-22 [20]", "result": "Active"}, {"measurement": "Activity", "setting": "BV-2 (Mus musculus) [1]", "result": "Toxic"}, {"measurement": "Activity", "setting": "HT-22 [21]", "result": "inactive"}, {"measurement": "Activity", "setting": "BV-2 (Mus musculus) [2]", "result": "Active"}, {"measurement": "Activity", "setting": "HT-22 [22]", "result": "inactive"}, {"measurement": "Ratio", "setting": "HT-22 [23]", "result": 2.3}, {"measurement": "Activity", "setting": "HT-22 [3]", "result": "Active"}, {"measurement": "Activity", "setting": "HT-22 [24]", "result": "tde"}, {"measurement": "Activity", "setting": "HT-22 [25]", "result": "Active"}, {"measurement": "Ratio", "setting": "HT-22 [26]", "result": 2.824}, {"measurement": "Activity", "setting": "HT-22 [4]", "result": "Toxic"}, {"measurement": "Activity", "setting": "HT-22 [27]", "result": "Active"}]}, {"molecule": "COc1c(O)ccc(O[C@@H]2O[C@@H](C)[C@H](O)[C@@H](O)[C@H]2O)c1C(=O)OCc1ccccc1O[C@@H]1O[C@H](CO)[C@@H](O)[C@H](O)[C@H]1O", "values": [{"measurement": "Activity", "setting": "BV-2 (Mus musculus) [1]", "result": "Toxic"}, {"measurement": "Activity", "setting": "BV-2 (Mus musculus) [2]", "result": "Active"}, {"measurement": "Activity", "setting": "HT-22 [3]", "result": "Active"}, {"measurement": "Activity", "setting": "HT-22 [4]", "result": "Toxic"}]}, {"molecule": "C[C@@H]1O[C@@H](Oc2ccc(O)c(O)c2C(=O)OCc2ccccc2O[C@@H]2O[C@H](CO)[C@@H](O)[C@H](O)[C@H]2O)[C@H](O)[C@H](O)[C@H]1O", "values": [{"measurement": "Activity", "setting": "BV-2 (Mus musculus) [1]", "result": "Toxic"}, {"measurement": "Activity", "setting": "BV-2 (Mus musculus) [2]", "result": "Active"}, {"measurement": "Activity", "setting": "HT-22 [4]", "result": "Toxic"}]}, {"molecule": "COc1c(O)ccc(O[C@@H]2O[C@@H](C)[C@H](O)[C@@H](O)[C@H]2O)c1C(=O)OCc1ccccc1O[C@@H]1O[C@@H](C)[C@H](O)[C@@H](O)[C@H]1O", "values": [{"measurement": "Activity", "setting": "BV-2 (Mus musculus) [1]", "result": "Toxic"}, {"measurement": "Activity", "setting": "BV-2 (Mus musculus) [2]", "result": "Active"}, {"measurement": "Activity", "setting": "HT-22 [3]", "result": "Active"}, {"measurement": "Activity", "setting": "HT-22 [4]", "result": "Toxic"}]}]}
